A selection: hits, their analogues and other compounds. The true share with any hit is near 3.4%.
VIM-2 inh: inhibitors of Pseudomonas aeruginosa VIM-2 metallo-beta-lactamase; AID 1527; inhibition, % at 5.6 µM; purified VIM-2, nitrocefin hydrolysis, epi-absorbance fluorescence; actives 0.89% (n = 290,000);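 active = inhibition above the mean of all tested compounds plus 3 SD, cutoff set per screening run, cut at about 7.5% in these data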;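 note: red hydrolysis product quenches plate fluorescence so inhibitors raise well fluorescence; 0% = enzyme with DMSO and 100% = DMSO without enzyme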
CHT block: human CHT choline transport inhibition; Q9GZV3; CHT-expressing cells, membrane potential dye, choline response; active compounds read low; B-score at 10 µM; actives 0.86% (n = 310,000);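 active = B-score over 3 SD under the library average, and starting fluorescence ratio not unusually high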;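 note: choline stimulus applied at its EC90 after an EC20 pre-addition; B-score computed on integrated fluorescence ratio after choline addition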
Target sequence (Q9GZV3 whole entry, looked up): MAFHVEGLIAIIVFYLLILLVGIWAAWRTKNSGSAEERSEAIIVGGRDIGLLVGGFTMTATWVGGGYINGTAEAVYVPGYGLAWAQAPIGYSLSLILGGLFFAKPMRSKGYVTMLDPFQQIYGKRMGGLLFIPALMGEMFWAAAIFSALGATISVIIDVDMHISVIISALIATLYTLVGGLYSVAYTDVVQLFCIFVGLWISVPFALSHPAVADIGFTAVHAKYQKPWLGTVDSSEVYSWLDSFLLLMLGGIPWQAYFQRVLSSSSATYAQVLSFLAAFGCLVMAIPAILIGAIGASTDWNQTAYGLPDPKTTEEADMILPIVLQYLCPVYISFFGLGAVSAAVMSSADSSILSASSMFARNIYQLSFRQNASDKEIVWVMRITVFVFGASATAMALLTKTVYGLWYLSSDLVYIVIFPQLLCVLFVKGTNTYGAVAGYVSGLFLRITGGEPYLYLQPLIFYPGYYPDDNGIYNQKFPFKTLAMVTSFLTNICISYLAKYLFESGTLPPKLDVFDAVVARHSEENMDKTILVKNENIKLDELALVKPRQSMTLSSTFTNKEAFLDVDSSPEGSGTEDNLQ
IMP-1 inhibitor: blocks Pseudomonas aeruginosa IMP-1 metallo-beta-lactamase | actives 0.45% (n = 290,000) | inhibition, % at 5.6 µM | purified IMP-1, nitrocefin hydrolysis, epi-absorbance fluorescence | AID 1556;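 active = inhibition above the mean plus 3 SD of all compounds in the same screening run, cut at about 4.5% in these data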;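 note: 0% = IMP-1 with DMSO and 100% = DMSO wells lacking enzyme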
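Test system: recombinant IMP-1 enzyme, purified / Medium: HEPES buffer pH 7.1 with ZnSO4 and Brij 35 / Doses: single dose, 5.6 µM / Times: 25 °C, 15 min preincubation, 25 min reaction / Detection: Epi-absorbance via hydrolysed-nitrocefin quenching of white-plate fluorescence, 480/530 nm, EDTA stop / Evaluation: percent inhibition from optical density relative to buffer-blank wells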
CHT allo act: allosterically activates the human high affinity choline transporter | CHT-expressing cells, membrane potential dye, choline EC20; active compounds read high; LV-AA mutant CHT in HEK293 cells | actives 0.49% (n = 310,000) | B-score at 10 µM;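 active = initial fluorescence not abnormally high and integrated response B-score, plate-corrected, over 3 SD above library mean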
TMEM16A inh: blocks the mouse calcium-activated chloride channel TMEM16A; normalized B-score (activity score, 25-100; higher = stronger inhibition) at 10 µM; HEK293 TMEM16A/YFP iodide influx fluorescence, ionomycin; actives 1.2% (n = 310,000); Q8BHY3;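 active = ratio plate-corrected score three or more library SD toward inhibition, starting fluorescence score within five deviations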;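 note: score derived from kinetic fluorescence span divided by baseline fluorescence per well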
TMEM16A act: activates or potentiates the mouse TMEM16A chloride channel. Q8BHY3. HEK293 TMEM16A/YFP-H148Q/I152L, iodide quench fluorescence; active compounds read low. B-score at 10 µM. actives 0.3% (n = 340,000). AID 623877;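 active = fluorescence-ratio B-score plate-corrected deviation score at least 3 library SD below zero, with starting fluorescence score within 5 deviations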;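 note: channel opened by trigger with iodide after compound preincubation; score built on the fluorescence ratio of max minus min over baseline; more negative score means more quench and so TMEM16A activation or potentiation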
TMEM16A reconf: reconfirmed blocker of mouse TMEM16A calcium-activated chloride channel; shares compounds with TMEM16A inh; HEK293 TMEM16A/YFP-H148Q, iodide quench fluorescence; ionomycin added to raise cell calcium; inhibition, % at 10 µM; actives 39% (n = 2,300);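 active = mean duplicate percent inhibition, scaled so buffer wells are 0 and the reference blocker 100, over three buffer SD above buffer mean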
HEK293 Ca mobil: counter-screen for TMEM16A inhibitors: effect on calcium mobilization; shares compounds with TMEM16A inh; TMEM16A/YFP HEK293, Fluo4 calcium mobilization; calcium response (% of ionomycin), % at 10 µM; actives 2% (n = 2,300); AID 652231;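 active = duplicate-averaged calcium signal over 20% of the ionomycin maximum, relative to buffer baseline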;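 note: each well's signal is peak minus trough fluorescence divided by its pre-addition baseline; 0% = buffer wells and 100% = ionomycin wells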
YFP-HEK293 quench: counter-screen for TMEM16A inhibitors: effect in parental YFP-HEK293 cells. iodide YFP quench, ionomycin. 2,300 tested, under 10 active. YFP ratio F(max-min)/F0 at 10 µM. shares compounds with TMEM16A inh. AID 652233;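 active = yellow fluorescent protein signal ratio exceeding the buffer control mean by over 5 SD of those controls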;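 note: ratio is mean of duplicate wells from kinetic YFP trace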
ClC-1 inh: selectivity of TMEM16A inhibitors: inhibition of rat ClC-1 chloride channel; CHO ClC-1-YFP, iodide influx fluorescence quench; iodide control reads 0, buffer control 100; ratio percent, % at 10 µM; 2,300 tested, under 10 active; shares compounds with TMEM16A inh;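 active = duplicate-mean ratio percent above the mean of iodide-only control wells, which defines zero, plus 5 of their SD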;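 note: higher percent means stronger block of ClC-1 iodide influx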
* marks the source's active call; other numbers are inactive results; i = inactive; . = not tested or not shown.

SMILES	VIM-2 inh	CHT block	IMP-1 inhibitor	CHT allo act	TMEM16A inh	TMEM16A act	TMEM16A reconf	HEK293 Ca mobil	YFP-HEK293 quench	ClC-1 inh
COc1cccc(CNC(=O)CSc2nc(=O)n(Cc3ccncc3)c3c2CCC3)c1	.	i	.	i	i	i	.	.	.	.
COc1cccc(CN(C)C(=O)c2ccc(S(=O)(=O)Nc3ccccc3F)cc2)c1OC	.	.	.	.	.	i	.	.	.	.
CCOc1ncccc1C(=O)Nc1cccc(-c2nnc3n2CCCCC3)c1	-0.3	i	-2.8	i	i	i	.	.	.	.
Cc1ccc(OCC(=O)N(Cc2ccc(N(C)C)cc2)C2CCS(=O)(=O)C2)cc1C (configuration not stated)	-1.0	i	0.1	i	i	i	.	.	.	.
Cc1ccc(S(=O)(=O)CC(=O)N2CC(C)OC(C)C2)cc1 (configuration not stated)	-1.7	i	-3.0	i	i	i	.	.	.	.
COc1ccc(OC)c(NC(=O)CSc2ccc3ccccc3c2)c1	-2.3	i	-2.2	i	100*	i	i	i	-1.06	-13.0
CCOc1ccc(C2C(C(=O)c3cccs3)=C(O)C(=O)N2CCN2CCOCC2)cc1 (configuration not stated)	0.9	i	-0.2	i	i	i	.	.	.	.
COc1cc(Cl)c(C)cc1NC(=O)CN(C)Cc1cccc(OC)c1OC	-4.1	i	-3.1	i	25*	i	19.5%*	i	-1.02	-3.5
O=C(NCCCNC(=O)c1ccc(-c2cccc(Cl)c2)o1)c1cnccn1	-0.7	i	-0.6	i	i	i	.	.	.	.
Cc1cc(N2CCOCC2)cc(C)[n+]1[O-]	-6.2	i	-3.8	i	25*	i	i	i	-0.95	-10.0
CC1CCN(C(=O)c2[nH]cnc2C(=O)N[C@@H](CCCCNC(=O)OC(C)(C)C)C(=O)OC(C)(C)C)CC1	.	i	.	i	100*	i	i	i	-1.24	-16.0
Nc1nc(Cl)cc(N2CCC(c3cc(-c4ccc(Cl)cc4Cl)n[nH]3)CC2)n1	-4.6	i	-2.6	i	100*	i	i	i	-1.04	-6.0
O=C(CCc1nc2ccccc2[nH]1)Nc1ccc(F)cc1	-5.1	i	-4.3	i	25*	i	i	i	-1.09	-3.5
O=C(c1cc(COc2c(F)cccc2F)on1)N1CCC(c2ccncc2)CC1	-1.4	i	-1.8	i	25*	i	i	i	-1.2	-22.5
CCOc1cc2[nH]c(=S)n(Cc3ccc(C(=O)NCC(OC)OC)cc3)c(=O)c2cc1OCC	-4.7	i	-2.4	i	100*	i	i	i	-1.05	-6.0
CNS(=O)(=O)c1cc(Nc2ncnc3sccc23)ccc1C	-1.6	i	-4.7	i	i	i	.	.	.	.
COCc1nnc(NC(=O)CS(=O)(=O)c2ccc(C)cc2)s1	0.8	i	0.0	i	i	i	.	.	.	.
Fc1cccc(Cl)c1-c1nnc2ccc3ccccc3n12	-0.6	i	-2.8	i	25*	i	i	i	-0.898	-10.0
COC(=O)c1ccc(CNC(=O)COC(=O)C23CC4CC(CC(C4)C2)C3)cc1	1.4	i	-0.1	i	i	i	.	.	.	.
O=C(Nc1ccc(S(=O)(=O)N2CCCC2)cc1)c1ccc(CN2CCOCC2)cc1	-4.0	i	-0.6	i	100*	i	46.5%*	i	-0.877	-16.5
C=CCc1cccc(Cl)c1OCCCNC1CCCC1	-0.2	i	1.7	i	i	i	.	.	.	.
CCOC(=O)C1(Cc2cccc(OC)c2)CCN(C/C=C/c2ccc(OC)cc2)CC1	-0.8	i	-1.4	i	25*	i	i	i	-1.21	-18.5
CCOC(=O)C1CCCN(c2ncnc3c2oc2ccccc23)C1 (configuration not stated)	2.3	i	-1.7	i	100*	i	28.5%*	i	-1.05	-19.5
S=C(Nc1ccc(N2CCOCC2)cc1)Nc1ccc2nc(-c3ccco3)c(-c3ccco3)nc2c1	1.4	i	4.2	i	i	i	i	i	-1.07	-38.0
CC1=CC(C)(C)NC(=S)N1c1ccc(N(C)C)cc1	.	.	.	.	.	i	.	.	.	.
SMILES	VIM-2 inh	CHT block	IMP-1 inhibitor	CHT allo act	TMEM16A inh	TMEM16A act	TMEM16A reconf	HEK293 Ca mobil	YFP-HEK293 quench	ClC-1 inh
CC/C(=N\OC(=O)c1ccc(OC(C)C)cc1)c1ccc(C)cc1	-0.5	i	-4.9	i	100*	i	i	i	-1.34	-23.0
CC(C)OC(=O)C1C2C=CC3(CN(C(C)c4ccc(Br)cc4)C(=O)C13)O2 (configuration not stated)	-1.4	i	-3.7	i	25*	i	i	i	-1.16	-14.0
C=C[C@@H]1c2ccccc2N(S(=O)(=O)c2ccc(C)cc2)[C@H](c2ccc(C(=O)OC)cc2)C1(C#N)C#N	.	.	.	.	.	i	.	.	.	.
C/C(=C\C(=O)c1ccc(C)cc1)NCc1ccc(F)cc1	-1.4	i	-2.1	i	100*	i	i	i	-1.03	-19.0
O=C(CN(Cc1ccccc1Cl)C(=O)c1csnn1)NCc1ccc2c(c1)OCO2	-3.4	i	-2.6	i	i	i	.	.	.	.
COc1cc(-c2nc3ccccc3s2)ccc1O	0.2	i	-6.6	i	i	i	.	.	.	.
CCN(CC)S(=O)(=O)c1ccc(Cl)c(NC(=O)COC(=O)c2ccc(O)cc2)c1	-2.2	i	-0.3	i	25*	i	45.0%*	i	-0.911	-8.5
Cc1ccc(OCC(=O)Nc2cccc(-c3nnc(-c4ccccc4)o3)c2)cc1	-1.7	i	-1.8	i	i	i	.	.	.	.
COc1ccc(CNc2cc(C)ccc2C)c(OC)c1OC	-6.3	i	-4.8	i	i	i	.	.	.	.
O=C(CC1C=CCC1)Nc1ccccc1 (configuration not stated)	.	.	.	.	.	i	.	.	.	.
Cc1oc2cc([N+](=O)[O-])c(O)c([N+](=O)[O-])c2c1C(=O)c1ccc(Cl)cc1	0.0	i	-1.0	i	25*	i	32.5%*	i	-0.878	-15.5

Screens: PubChem BioAssay, several laboratories
